Legend:
MCF7 [1] = experiment: Inhibition of protein tyrosine kinase in human MCF7 cells assessed as change in TRK level at cytotoxic IC50 level incubated for 24 hrs by ELISA method; type: cell-based; design: scale not given: the % may be the effect or the level left
How it was run: (§1)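 Cells kept in DMEM with 10% heat-inactivated fetal calf serum plus penicillin/streptomycin at 37 °C, 5% CO2. […] Cells homogenized in saline. TRK measured by double-antibody sandwich ELISA, OD 450 nm, read against a standard curve in triplicate. Percent inhibition relative to DMSO-treated control cells.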

HepG2 [2] = experiment: Inhibition of protein tyrosine kinase in human HepG2 cells assessed as change in TRK level at cytotoxic IC50 level incubated for 24 hrs by ELISA method; type: cell-based; design: scale not given: the % may be the effect or the level left; how it was run: as §1
HepG2 [3] = experiment: Cytotoxicity against human HepG2 cells after 48 hrs by sulforhodamine B assay; type: functional, cell-based; conditions: HepG2, 48 h
How it was run: (§2)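 Cells seeded at 10^4 per well, left 24 h to attach, then exposed to 0, 12.5, 25, 50 […] as printed, triplicate wells per dose, 48 h at 37 °C, 5% CO2. Fixed, stained with sulforhodamine B, excess dye removed with acetic acid, bound dye taken up in Tris EDTA and read on an ELISA reader. IC50 from survival curve of surviving fraction against concentration.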

[4] = molecular target: T1, Prostaglandin G/H synthase 1 (Ovis aries, UniProt P05979); experiment: Inhibition of ovine COX1 assessed as reduction in PGH2 production using arachidonic acid substrate by enzyme immunoassay
T1 sequence (P05979 whole entry): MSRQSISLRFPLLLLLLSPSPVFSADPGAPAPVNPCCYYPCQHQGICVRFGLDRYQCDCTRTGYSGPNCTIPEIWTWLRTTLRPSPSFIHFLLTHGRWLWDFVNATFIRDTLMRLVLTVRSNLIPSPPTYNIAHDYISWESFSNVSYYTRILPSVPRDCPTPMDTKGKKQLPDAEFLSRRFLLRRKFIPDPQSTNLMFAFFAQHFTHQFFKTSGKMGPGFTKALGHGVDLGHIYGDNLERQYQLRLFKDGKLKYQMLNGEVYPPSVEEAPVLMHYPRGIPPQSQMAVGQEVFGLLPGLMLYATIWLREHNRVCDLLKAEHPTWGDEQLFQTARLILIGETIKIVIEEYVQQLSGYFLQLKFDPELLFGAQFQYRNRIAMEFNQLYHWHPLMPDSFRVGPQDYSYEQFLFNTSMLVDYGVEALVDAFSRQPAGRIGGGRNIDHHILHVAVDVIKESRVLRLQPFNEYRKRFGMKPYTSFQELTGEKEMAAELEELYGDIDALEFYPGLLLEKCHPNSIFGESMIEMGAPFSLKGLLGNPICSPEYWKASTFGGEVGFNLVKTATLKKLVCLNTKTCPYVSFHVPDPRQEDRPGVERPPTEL
How it was run: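 Ovine COX-1 with heme in 0.1 M Tris-HCl pH 8.0 containing 5 mM EDTA and 2 mM phenol. Test compound given at […] final, from DMSO stock. Preincubated 5 min at 37 °C, then arachidonic acid added; stopped with 1 M HCl after 2 min. PGH2 reduced to PGF2a by stannous chloride, measured by competitive EIA at 410 nm. IC50 from concentration-inhibition curve, duplicate determinations.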

MCF7 [5] = experiment: Cytotoxicity against human MCF7 cells after 48 hrs by sulforhodamine B assay; type: functional, cell-based; conditions: MCF7, 48 h; how it was run: as §2

Row | IC50 [4] [µM] | SMILES | Activity (MCF7 [1]) [%] | Activity (HepG2 [2]) [%] | IC50 (HepG2 [3]) [µM] | IC50 (MCF7 [5]) [µM]
1 | > 50 | Cc1nn(-c2ccccc2)c(N2CCN(C)CC2)c1/C=N/Nc1nc2ccccc2nc1O | 83 | 83 | 11.4 | 10
2 | > 50 | Cc1nn(-c2ccccc2)c(N(C)C)c1/C=N/Nc1nc2ccccc2nc1O | 62 | 73 | 31.5 | 18
3 | – | Cc1nn(-c2ccccc2)c(SCC(=O)O)c1/C=N/Nc1nc2ccccc2nc1O | 4 | 22 | 40.6 | 33.6
4 | > 50 | CC(=O)N1CCN(c2c(/C=N/Nc3nc4ccccc4nc3O)c(C)nn2-c2ccccc2)CC1 | – | 80 | 11 | 18
5 | > 50 | Cc1nn(-c2ccccc2)c(Cl)c1/C=N/Nc1nc2ccccc2[nH]c1=O | 34 | 79 | 19.6 | 25.2
6 | > 50 | Cc1nn(-c2ccccc2)c(N2CCOCC2)c1/C=N/Nc1nc2ccccc2nc1O | 85 | 84 | 11 | 9.28
7 | – | Cc1nn(-c2ccc([N+](=O)[O-])cc2)c(Cl)c1/C=N/Nc1nc2ccccc2[nH]c1=O | 40 | 39 | 34.2 | 20.7
8 | – | Cc1nn(-c2ccccc2)c(N2CCN(S(=O)(=O)c3ccccc3[N+](=O)[O-])CC2)c1/C=N/Nc1nc2ccccc2nc1O | 37 | 13 | 32.2 | 14.3
9 | > 50 | Cc1nn(-c2ccccc2)c(OC2CCCC2)c1/C=N/Nc1nc2ccccc2nc1O | 16.5 | 40 | 36.5 | 31.5
10 | – | Cc1nn(-c2ccccc2)c(SCCO)c1/C=N/Nc1nc2ccccc2nc1O | 82 | 78 | 23.4 | 11.3
11 | > 50 | Cc1nn(-c2ccccc2)c(N2CCCCC2)c1/C=N/Nc1nc2ccccc2nc1O | 74 | 75 | 18.1 | 12.8
12 | – | Cc1nn(-c2ccccc2)c(N2CCN(S(=O)(=O)c3ccccc3)CC2)c1/C=N/Nc1nc2ccccc2nc1O | 12 | 19 | 28.1 | 26.2
13 | > 50 | Cc1nn(-c2ccccc2)c(N2CCNCC2)c1/C=N/Nc1nc2ccccc2nc1O | 66 | 20 | 38.1 | 16.3
